Results: ChEMBL document CHEMBL4689842, “EUbOPEN Chemogenomics Library wave 1” (2021)
Where “and” joins values, the source holds several entries; their conditions need not be identical. Equal values may be shown once.

Tested on: HEK-293T
Assay: Multiplex assay against HEK293T;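 for Population Tubulin-Different-Phenotype (%): share of the cells with healthy nuclei that show this phenotype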
Format: toxicity, cell-based
Conditions: human
Procedure, shortened: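 Hoechst33342, BioTracker Green Microtubule Cytoskeleton Dye, MitoTracker Red and Annexin V Alexa Fluor 680 were added to live cells at seeding, and imaging on a CQ1 microscope at 37°C and 5% CO2 followed compound addition. Gating by CellPathfinder machine learning separated cells into Hoechst high-intensity objects or normal cells, then normal cells into healthy, pyknosed or fragmented nuclei, then pyknosed cells into mitotic or apoptotic. Per cents of healthy-nucleus cells are reported for the tubulin, mitochondrial-mass and membrane-permeability phenotypes.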

[1] = 12 h, 1 µM, compound concentration 1 uM, replicate 1
[2] = 12 h, 1 µM, compound concentration 1 uM, replicate 2
[3] = 12 h, 10 µM, compound concentration 10 uM, replicate 1
[4] = 12 h, 10 µM, compound concentration 10 uM, replicate 2
[5] = 24 h, 1 µM, compound concentration 1 uM, replicate 1
[6] = 24 h, 1 µM, compound concentration 1 uM, replicate 2
[7] = 24 h, 10 µM, compound concentration 10 uM, replicate 1
[8] = 24 h, 10 µM, compound concentration 10 uM, replicate 2
[9] = 48 h, 1 µM, compound concentration 1 uM, replicate 1
[10] = 48 h, 1 µM, compound concentration 1 uM, replicate 2
[11] = 48 h, 10 µM, compound concentration 10 uM, replicate 1
[12] = 48 h, 10 µM, compound concentration 10 uM, replicate 2

Cn1cc(-c2[nH]c3cc(NC(=O)[C@H](N)C4CCCCC4)cc4c3c2C=NNC4=O)cn1
Population Apoptotic (%) [1]: 40%
Population Fragmented Nuclei (%) [1]: 10%
Population Healthy Nuclei (%) [1]: 26%
Population Hoechst High Intensity Objects (%) [1]: 14%
Population Membrane Permeable-Phenotype (%) [1]: 10%
Population Mitochondria Different-Phenotype (%) [1]: 71%
Population Mitotic Cells (%) [1]: 60%
Population Normal (%) [1]: 85%
Population Pyknosed Nuclei (%) [1]: 62%
Population Tubulin-Different-Phenotype (%) [1]: 42%
Total Cell Count [1]: 344
Population Apoptotic (%) [2]: 17%
Population Fragmented Nuclei (%) [2]: 6%
Population Healthy Nuclei (%) [2]: 28%
Population Hoechst High Intensity Objects (%) [2]: 6%
Population Membrane Permeable-Phenotype (%) [2]: 11%
Population Mitochondria Different-Phenotype (%) [2]: 7%
Population Mitotic Cells (%) [2]: 82%
Population Normal (%) [2]: 93%
Population Pyknosed Nuclei (%) [2]: 65%
Population Tubulin-Different-Phenotype (%) [2]: 25%
Total Cell Count [2]: 259
Population Apoptotic (%) [3]: 64%
Population Fragmented Nuclei (%) [3]: 15%
Population Healthy Nuclei (%) [3]: 24%
Population Hoechst High Intensity Objects (%) [3]: 17%
Population Membrane Permeable-Phenotype (%) [3]: 10%
Population Mitochondria Different-Phenotype (%) [3]: 82%
Population Mitotic Cells (%) [3]: 35%
Population Normal (%) [3]: 82%
Population Pyknosed Nuclei (%) [3]: 60%
Population Tubulin-Different-Phenotype (%) [3]: 62%
Total Cell Count [3]: 329
Population Apoptotic (%) [4]: 42%
Population Fragmented Nuclei (%) [4]: 6%
Population Healthy Nuclei (%) [4]: 17%
Population Hoechst High Intensity Objects (%) [4]: 6%
Population Membrane Permeable-Phenotype (%) [4]: 6%
Population Mitochondria Different-Phenotype (%) [4]: 46%
Population Mitotic Cells (%) [4]: 57%
Population Normal (%) [4]: 93%
Population Pyknosed Nuclei (%) [4]: 75%
Population Tubulin-Different-Phenotype (%) [4]: 66%
Total Cell Count [4]: 180
Population Apoptotic (%) [5]: 41%
Population Fragmented Nuclei (%) [5]: 13%
Population Healthy Nuclei (%) [5]: 20%
Population Hoechst High Intensity Objects (%) [5]: 19%
Population Membrane Permeable-Phenotype (%) [5]: 5%
Population Mitochondria Different-Phenotype (%) [5]: 62%
Population Mitotic Cells (%) [5]: 58%
Population Normal (%) [5]: 80%
Population Pyknosed Nuclei (%) [5]: 65%
Population Tubulin-Different-Phenotype (%) [5]: 68%
Total Cell Count [5]: 330
Population Apoptotic (%) [6]: 40%
Population Fragmented Nuclei (%) [6]: 6%
Population Healthy Nuclei (%) [6]: 26%
Population Hoechst High Intensity Objects (%) [6]: 9%
Population Membrane Permeable-Phenotype (%) [6]: 14%
Population Mitochondria Different-Phenotype (%) [6]: 19%
Population Mitotic Cells (%) [6]: 59%
Population Normal (%) [6]: 90%
Population Pyknosed Nuclei (%) [6]: 67%
Population Tubulin-Different-Phenotype (%) [6]: 53%
Total Cell Count [6]: 263
Population Apoptotic (%) [7]: 74%
Population Fragmented Nuclei (%) [7]: 17%
Population Healthy Nuclei (%) [7]: 13%
Population Hoechst High Intensity Objects (%) [7]: 17%
Population Membrane Permeable-Phenotype (%) [7]: 14%
Population Mitochondria Different-Phenotype (%) [7]: 97%
Population Mitotic Cells (%) [7]: 25%
Population Normal (%) [7]: 82%
Population Pyknosed Nuclei (%) [7]: 69%
Population Tubulin-Different-Phenotype (%) [7]: 82%
Total Cell Count [7]: 311
Population Apoptotic (%) [8]: 72%
Population Fragmented Nuclei (%) [8]: 6%
Population Healthy Nuclei (%) [8]: 6%
Population Hoechst High Intensity Objects (%) [8]: 12%
Population Membrane Permeable-Phenotype (%) [8]: 0%
Population Mitochondria Different-Phenotype (%) [8]: 70%
Population Mitotic Cells (%) [8]: 27%
Population Normal (%) [8]: 87%
Population Pyknosed Nuclei (%) [8]: 86%
Population Tubulin-Different-Phenotype (%) [8]: 70%
Total Cell Count [8]: 175
Population Apoptotic (%) [9]: 36%
Population Fragmented Nuclei (%) [9]: 22%
Population Healthy Nuclei (%) [9]: 5%
Population Hoechst High Intensity Objects (%) [9]: 23%
Population Membrane Permeable-Phenotype (%) [9]: 6%
Population Mitochondria Different-Phenotype (%) [9]: 46%
Population Mitotic Cells (%) [9]: 63%
Population Normal (%) [9]: 76%
Population Pyknosed Nuclei (%) [9]: 71%
Population Tubulin-Different-Phenotype (%) [9]: 60%
Total Cell Count [9]: 373
Population Apoptotic (%) [10]: 52%
Population Fragmented Nuclei (%) [10]: 10%
Population Healthy Nuclei (%) [10]: 14%
Population Hoechst High Intensity Objects (%) [10]: 17%
Population Membrane Permeable-Phenotype (%) [10]: 17%
Population Mitochondria Different-Phenotype (%) [10]: 20%
Population Mitotic Cells (%) [10]: 47%
Population Normal (%) [10]: 82%
Population Pyknosed Nuclei (%) [10]: 75%
Population Tubulin-Different-Phenotype (%) [10]: 64%
Total Cell Count [10]: 278
Population Apoptotic (%) [11]: 72%
Population Fragmented Nuclei (%) [11]: 20%
Population Healthy Nuclei (%) [11]: 3%
Population Hoechst High Intensity Objects (%) [11]: 20%
Population Membrane Permeable-Phenotype (%) [11]: 11%
Population Mitochondria Different-Phenotype (%) [11]: 77%
Population Mitotic Cells (%) [11]: 27%
Population Normal (%) [11]: 79%
Population Pyknosed Nuclei (%) [11]: 76%
Population Tubulin-Different-Phenotype (%) [11]: 66%
Total Cell Count [11]: 331
Population Apoptotic (%) [12]: 89%
Population Fragmented Nuclei (%) [12]: 5%
Population Healthy Nuclei (%) [12]: 1%
Population Hoechst High Intensity Objects (%) [12]: 15%
Population Membrane Permeable-Phenotype (%) [12]: 0%
Population Mitochondria Different-Phenotype (%) [12]: 66%
Population Mitotic Cells (%) [12]: 10%
Population Normal (%) [12]: 84%
Population Pyknosed Nuclei (%) [12]: 92%
Total Cell Count [12]: 179

C[C@@]1(C(=O)Nc2ccc(F)nc2)CCCN1c1nc(Nc2cc(C3CC3)n[nH]2)c2cccn2n1 [BMS-754807]
Population Apoptotic (%) [1]: 24%
Population Fragmented Nuclei (%) [1]: 19%
Population Healthy Nuclei (%) [1]: 38%
Population Hoechst High Intensity Objects (%) [1]: 25%
Population Membrane Permeable-Phenotype (%) [1]: 7%
Population Mitochondria Different-Phenotype (%) [1]: 32%
Population Mitotic Cells (%) [1]: 75%
Population Normal (%) [1]: 74%
Population Pyknosed Nuclei (%) [1]: 42%
Population Tubulin-Different-Phenotype (%) [1]: 68%
Total Cell Count [1]: 622
Population Apoptotic (%) [2]: 20%
Population Fragmented Nuclei (%) [2]: 3%
Population Healthy Nuclei (%) [2]: 72%
Population Hoechst High Intensity Objects (%) [2]: 12%
Population Mitochondria Different-Phenotype (%) [2]: 57%
Population Mitotic Cells (%) [2]: 80%
Population Normal (%) [2]: 87%
Population Pyknosed Nuclei (%) [2]: 23%
Population Tubulin-Different-Phenotype (%) [2]: 92%
Total Cell Count [2]: 768
Population Fragmented Nuclei (%) [3]: 13% and 14%
Population Hoechst High Intensity Objects (%) [3]: 17% and 19%
Population Membrane Permeable-Phenotype (%) [3]: 9% and 4%
Population Normal (%) [3]: 82% and 80%
Population Pyknosed Nuclei (%) [3]: 71% and 26%
Total Cell Count [3]: 259 and 598
Population Fragmented Nuclei (%) [4]: 7% and 3%
Population Hoechst High Intensity Objects (%) [4]: 9% and 6%
Population Membrane Permeable-Phenotype (%) [4]: 10% and 3%
Population Mitotic Cells (%) [4]: 51%
Population Normal (%) [4]: 90% and 93%
Population Tubulin-Different-Phenotype (%) [4]: 94% and 44%
Population Apoptotic (%) [5]: 25%
Population Fragmented Nuclei (%) [5]: 18%
Population Healthy Nuclei (%) [5]: 56%
Population Hoechst High Intensity Objects (%) [5]: 20%
Population Membrane Permeable-Phenotype (%) [5]: 8%
Population Mitochondria Different-Phenotype (%) [5]: 32%
Population Mitotic Cells (%) [5]: 74%
Population Normal (%) [5]: 79%
Population Pyknosed Nuclei (%) [5]: 25%
Population Tubulin-Different-Phenotype (%) [5]: 79%
Total Cell Count [5]: 652
Population Apoptotic (%) [6]: 17%
Population Fragmented Nuclei (%) [6]: 3%
Population Healthy Nuclei (%) [6]: 82%
Population Hoechst High Intensity Objects (%) [6]: 9%
Population Membrane Permeable-Phenotype (%) [6]: 10%
Population Mitochondria Different-Phenotype (%) [6]: 44%
Population Mitotic Cells (%) [6]: 82%
Population Normal (%) [6]: 90%
Population Pyknosed Nuclei (%) [6]: 13%
Population Tubulin-Different-Phenotype (%) [6]: 95%
Total Cell Count [6]: 865
Population Apoptotic (%) [7]: 70% and 26%
Population Fragmented Nuclei (%) [7]: 17% and 14%
Population Hoechst High Intensity Objects (%) [7]: 14% and 19%
Population Membrane Permeable-Phenotype (%) [7]: 2% and 5%
Population Mitotic Cells (%) [7]: 29% and 73%
Population Normal (%) [7]: 85% and 80%
Population Tubulin-Different-Phenotype (%) [7]: 94% and 44%
Total Cell Count [7]: 284 and 562
Population Fragmented Nuclei (%) [8]: 6% and 8%
Population Hoechst High Intensity Objects (%) [8]: 10% and 8%
Population Membrane Permeable-Phenotype (%) [8]: 10% and 4%
Population Mitotic Cells (%) [8]: 30% and 81%
Population Normal (%) [8]: 89% and 91%
Population Tubulin-Different-Phenotype (%) [8]: 95% and 56%
Population Apoptotic (%) [11]: 65%
Population Fragmented Nuclei (%) [11]: 17%
Population Healthy Nuclei (%) [11]: 7%
Population Hoechst High Intensity Objects (%) [11]: 15%
Population Membrane Permeable-Phenotype (%) [11]: 15%
Population Mitochondria Different-Phenotype (%) [11]: 94%
Population Mitotic Cells (%) [11]: 34%
Population Normal (%) [11]: 84%
Population Pyknosed Nuclei (%) [11]: 74%
Population Tubulin-Different-Phenotype (%) [11]: 94%
Total Cell Count [11]: 290
Population Apoptotic (%) [12]: 78%
Population Fragmented Nuclei (%) [12]: 4%
Population Healthy Nuclei (%) [12]: 57%
Population Hoechst High Intensity Objects (%) [12]: 7%
Population Membrane Permeable-Phenotype (%) [12]: 3%
Population Mitochondria Different-Phenotype (%) [12]: 85%
Population Mitotic Cells (%) [12]: 21%
Population Normal (%) [12]: 92%
Population Pyknosed Nuclei (%) [12]: 37%
Population Tubulin-Different-Phenotype (%) [12]: 96%
Total Cell Count [12]: 199
